Test results reported in ChEMBL document CHEMBL1817556, “Substituted lactam and cyclic azahemiacetals modulate Pseudomonas aeruginosa quorum sensing” (Bioorg Med Chem, 2011).
Activity calls are given as the source filed them. The rule behind the calls is not given here.

Columns and labels:
[1] = molecular target: T1, Acyl-homoserine-lactone synthase (Pseudomonas aeruginosa (strain ATCC 15692 / PAO1 / 1C / PRS 101 / LMG12228)) (UniProt P33883); test: Modulation of Pseudomonas aeruginosa lacZ-fused lasI expressed in Escherichia coli DH5alpha co-expressing pBAD-lasR assessed as 3-oxo-C12-AHL-induced effect at 0.77 mM after 3 hrs by beta-galactosidase assay relative to control
T1 sequence (whole entry): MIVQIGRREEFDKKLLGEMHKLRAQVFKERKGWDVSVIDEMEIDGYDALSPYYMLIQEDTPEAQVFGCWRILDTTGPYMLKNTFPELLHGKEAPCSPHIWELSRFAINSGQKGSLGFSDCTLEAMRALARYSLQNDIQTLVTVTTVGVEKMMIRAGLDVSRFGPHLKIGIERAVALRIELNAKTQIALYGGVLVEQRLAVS
Procedure, shortened: (§1)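 E. coli DH5α carrying pSC11 (PlasI-lacZ translational fusion) and pJN105L (PBAD-lasR) was grown overnight in LB with ampicillin (100 μg/ml) and gentamicin (15 μg/ml), then diluted to OD600 0.150. Arabinose (0.2% w/v), 3-oxo-C12-AHL (2 μM) and test compound or DMSO were added. Cultures were shaken 3 h at 37 °C. β-Galactosidase activity was read in Miller units and expressed as % of the solvent sample. Triplicates per biological replicate, repeated at least twice; paired two-tailed t-test.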

[2] = molecular target: T1, Acyl-homoserine-lactone synthase (Pseudomonas aeruginosa (strain ATCC 15692 / PAO1 / 1C / PRS 101 / LMG12228)); test: Modulation of Pseudomonas aeruginosa lacZ-fused lasI expressed in Escherichia coli DH5alpha co-expressing pBAD-lasR assessed as 3-oxo-C12-AHL-induced effect at 0.39 mM after 3 hrs by beta-galactosidase assay relative to control; procedure, shortened: as §1
[3] = molecular target: T1, Acyl-homoserine-lactone synthase (Pseudomonas aeruginosa (strain ATCC 15692 / PAO1 / 1C / PRS 101 / LMG12228)); test: Modulation of Pseudomonas aeruginosa lacZ-fused lasI expressed in Escherichia coli DH5alpha co-expressing pBAD-lasR assessed as 3-oxo-C12-AHL-induced effect at 0.19 mM after 3 hrs by beta-galactosidase assay relative to control; procedure, shortened: as §1
[4] = molecular target: 3-(3-hydroxydecanoyloxy)decanoate synthase (Pseudomonas aeruginosa (strain ATCC 15692 / PAO1 / 1C / PRS 101 / LMG12228)) (UniProt Q51559); test: Modulation of Pseudomonas aeruginosa lacZ-fused rhlA expressed in Escherichia coli DH5alpha co-expressing Ptac-rhlR assessed as C4-AHL-induced effect at 0.58 mM after 4 hrs by beta-galactosidase assay relative to control
Procedure, shortened: (§2)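 E. coli DH5α carrying pECP61.5 (Ptac-rhlR, PrhlA-lacZ), grown overnight in LB with ampicillin 100 μg/ml and diluted to OD600 0.150. At OD600 1.0, 1 mM IPTG, 2 μM C4-HSL and compound or DMSO were added. Cultures were shaken 4 h at 37 °C, then β-galactosidase was read in Miller units. Activity is % of solvent sample, from triplicates per biological replicate, with at least two repeats.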

[5] = molecular target: 3-(3-hydroxydecanoyloxy)decanoate synthase (Pseudomonas aeruginosa (strain ATCC 15692 / PAO1 / 1C / PRS 101 / LMG12228)) (UniProt Q51559); test: Modulation of Pseudomonas aeruginosa lacZ-fused rhlA expressed in Escherichia coli DH5alpha co-expressing Ptac-rhlR assessed as C4-AHL-induced effect at 0.19 mM after 4 hrs by beta-galactosidase assay relative to control
Procedure, shortened: (§3)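 rhl reporter: E. coli DH5α carrying pECP61.5 (Ptac-rhlR, PrhlA-lacZ) was grown overnight in LB with ampicillin (100 μg/ml) only, then diluted to OD600 0.150. It was induced with 1 mM IPTG, and 2 μM C4-HSL plus compound or DMSO were added at OD600 1.0. Cultures were shaken 4 h at 37 °C. β-Galactosidase activity was read in Miller units as % of the solvent sample. Triplicates per biological replicate, at least two repeats; paired two-tailed t-test.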

[6] = molecular target: 3-(3-hydroxydecanoyloxy)decanoate synthase (Pseudomonas aeruginosa (strain ATCC 15692 / PAO1 / 1C / PRS 101 / LMG12228)) (UniProt Q51559); test: Modulation of Pseudomonas aeruginosa lacZ-fused rhlA expressed in Escherichia coli DH5alpha co-expressing Ptac-rhlR assessed as C4-AHL-induced effect at 0.77 mM after 4 hrs by beta-galactosidase assay relative to control; procedure, shortened: as §2
[7] = molecular target: T1, Acyl-homoserine-lactone synthase (Pseudomonas aeruginosa (strain ATCC 15692 / PAO1 / 1C / PRS 101 / LMG12228)); test: Modulation of Pseudomonas aeruginosa lacZ-fused lasI expressed in Escherichia coli DH5alpha co-expressing pBAD-lasR assessed as 3-oxo-C12-AHL-induced effect at 0.58 mM after 3 hrs by beta-galactosidase assay relative to control; procedure, shortened: as §1
[8] = molecular target: 3-(3-hydroxydecanoyloxy)decanoate synthase (Pseudomonas aeruginosa (strain ATCC 15692 / PAO1 / 1C / PRS 101 / LMG12228)) (UniProt Q51559); test: Modulation of Pseudomonas aeruginosa lacZ-fused rhlA expressed in Escherichia coli DH5alpha co-expressing Ptac-rhlR assessed as C4-AHL-induced effect at 0.39 mM after 4 hrs by beta-galactosidase assay relative to control; procedure, shortened: as §3
[9] = molecular target: 3-(3-hydroxydecanoyloxy)decanoate synthase (Pseudomonas aeruginosa (strain ATCC 15692 / PAO1 / 1C / PRS 101 / LMG12228)) (UniProt Q51559); test: Modulation of Pseudomonas aeruginosa lacZ-fused rhlA expressed in Escherichia coli DH5alpha co-expressing Ptac-rhlR assessed as C4-AHL-induced effect at 0.20 mM after 4 hrs by beta-galactosidase assay relative to control; procedure, shortened: as §3
[10] = molecular target: T1, Acyl-homoserine-lactone synthase (Pseudomonas aeruginosa (strain ATCC 15692 / PAO1 / 1C / PRS 101 / LMG12228)); test: Modulation of Pseudomonas aeruginosa lacZ-fused lasI expressed in Escherichia coli DH5alpha co-expressing pBAD-lasR assessed as 3-oxo-C12-AHL-induced effect at 0.20 mM after 3 hrs by beta-galactosidase assay relative to control; procedure, shortened: as §1
[11] = molecular target: 3-(3-hydroxydecanoyloxy)decanoate synthase (Pseudomonas aeruginosa (strain ATCC 15692 / PAO1 / 1C / PRS 101 / LMG12228)) (UniProt Q51559); test: Modulation of Pseudomonas aeruginosa lacZ-fused rhlA expressed in Escherichia coli DH5alpha co-expressing Ptac-rhlR assessed as C4-AHL-induced effect at 0.61 mM after 4 hrs by beta-galactosidase assay relative to control; procedure, shortened: as §2
[12] = molecular target: 3-(3-hydroxydecanoyloxy)decanoate synthase (Pseudomonas aeruginosa (strain ATCC 15692 / PAO1 / 1C / PRS 101 / LMG12228)) (UniProt Q51559); test: Modulation of Pseudomonas aeruginosa lacZ-fused rhlA expressed in Escherichia coli DH5alpha co-expressing Ptac-rhlR assessed as C4-AHL-induced effect at 0.81 mM after 4 hrs by beta-galactosidase assay relative to control; procedure, shortened: as §2
[13] = molecular target: T1, Acyl-homoserine-lactone synthase (Pseudomonas aeruginosa (strain ATCC 15692 / PAO1 / 1C / PRS 101 / LMG12228)); test: Modulation of Pseudomonas aeruginosa lacZ-fused lasI expressed in Escherichia coli DH5alpha co-expressing pBAD-lasR assessed as 3-oxo-C12-AHL-induced effect at 0.61 mM after 3 hrs by beta-galactosidase assay relative to control; procedure, shortened: as §1
[14] = molecular target: T1, Acyl-homoserine-lactone synthase (Pseudomonas aeruginosa (strain ATCC 15692 / PAO1 / 1C / PRS 101 / LMG12228)); test: Modulation of Pseudomonas aeruginosa lacZ-fused lasI expressed in Escherichia coli DH5alpha co-expressing pBAD-lasR assessed as 3-oxo-C12-AHL-induced effect at 0.81 mM after 3 hrs by beta-galactosidase assay relative to control; procedure, shortened: as §1
[15] = molecular target: 3-(3-hydroxydecanoyloxy)decanoate synthase (Pseudomonas aeruginosa (strain ATCC 15692 / PAO1 / 1C / PRS 101 / LMG12228)) (UniProt Q51559); test: Modulation of Pseudomonas aeruginosa lacZ-fused rhlA expressed in Escherichia coli DH5alpha co-expressing Ptac-rhlR assessed as C4-AHL-induced effect at 0.40 mM after 4 hrs by beta-galactosidase assay relative to control; procedure, shortened: as §3
[16] = molecular target: T1, Acyl-homoserine-lactone synthase (Pseudomonas aeruginosa (strain ATCC 15692 / PAO1 / 1C / PRS 101 / LMG12228)); test: Modulation of Pseudomonas aeruginosa lacZ-fused lasI expressed in Escherichia coli DH5alpha co-expressing pBAD-lasR assessed as 3-oxo-C12-AHL-induced effect at 0.40 mM after 3 hrs by beta-galactosidase assay relative to control; procedure, shortened: as §1
[17] = molecular target: T1, Acyl-homoserine-lactone synthase (Pseudomonas aeruginosa (strain ATCC 15692 / PAO1 / 1C / PRS 101 / LMG12228)); test: Modulation of Pseudomonas aeruginosa lacZ-fused lasI expressed in Escherichia coli DH5alpha co-expressing pBAD-lasR assessed as 3-oxo-C12-AHL-induced effect at 0.86 mM after 3 hrs by beta-galactosidase assay relative to control; procedure, shortened: as §1
[18] = molecular target: 3-(3-hydroxydecanoyloxy)decanoate synthase (Pseudomonas aeruginosa (strain ATCC 15692 / PAO1 / 1C / PRS 101 / LMG12228)) (UniProt Q51559); test: Modulation of Pseudomonas aeruginosa lacZ-fused rhlA expressed in Escherichia coli DH5alpha co-expressing Ptac-rhlR assessed as C4-AHL-induced effect at 0.57 mM after 4 hrs by beta-galactosidase assay relative to control; procedure, shortened: as §3
[19] = molecular target: T1, Acyl-homoserine-lactone synthase (Pseudomonas aeruginosa (strain ATCC 15692 / PAO1 / 1C / PRS 101 / LMG12228)); test: Modulation of Pseudomonas aeruginosa lacZ-fused lasI expressed in Escherichia coli DH5alpha co-expressing pBAD-lasR at 0.29 to 0.86 mM after 3 hrs by beta-galactosidase assay relative to control; procedure, shortened: as §1
[20] = molecular target: 3-(3-hydroxydecanoyloxy)decanoate synthase (Pseudomonas aeruginosa (strain ATCC 15692 / PAO1 / 1C / PRS 101 / LMG12228)) (UniProt Q51559); test: Modulation of Pseudomonas aeruginosa lacZ-fused rhlA expressed in Escherichia coli DH5alpha co-expressing Ptac-rhlR assessed as C4-AHL-induced effect at 0.29 mM after 4 hrs by beta-galactosidase assay relative to control; procedure, shortened: as §3
[21] = molecular target: 3-(3-hydroxydecanoyloxy)decanoate synthase (Pseudomonas aeruginosa (strain ATCC 15692 / PAO1 / 1C / PRS 101 / LMG12228)) (UniProt Q51559); test: Modulation of Pseudomonas aeruginosa lacZ-fused rhlA expressed in Escherichia coli DH5alpha co-expressing Ptac-rhlR assessed as C4-AHL-induced effect at 0.86 mM after 4 hrs by beta-galactosidase assay relative to control; procedure, shortened: as §2
[22] = molecular target: T1, Acyl-homoserine-lactone synthase (Pseudomonas aeruginosa (strain ATCC 15692 / PAO1 / 1C / PRS 101 / LMG12228)); test: Modulation of Pseudomonas aeruginosa lacZ-fused lasI expressed in Escherichia coli DH5alpha co-expressing pBAD-lasR assessed as 3-oxo-C12-AHL-induced effect at 0.57 mM after 3 hrs by beta-galactosidase assay relative to control; procedure, shortened: as §1
[23] = molecular target: T1, Acyl-homoserine-lactone synthase (Pseudomonas aeruginosa (strain ATCC 15692 / PAO1 / 1C / PRS 101 / LMG12228)); test: Modulation of Pseudomonas aeruginosa lacZ-fused lasI expressed in Escherichia coli DH5alpha co-expressing pBAD-lasR assessed as 3-oxo-C12-AHL-induced effect at 0.29 mM after 3 hrs by beta-galactosidase assay relative to control; procedure, shortened: as §1
[24] = molecular target: 3-(3-hydroxydecanoyloxy)decanoate synthase (Pseudomonas aeruginosa (strain ATCC 15692 / PAO1 / 1C / PRS 101 / LMG12228)) (UniProt Q51559); test: Modulation of Pseudomonas aeruginosa lacZ-fused rhlA expressed in Escherichia coli DH5alpha co-expressing Ptac-rhlR assessed as C4-AHL-induced effect at 1.14 mM after 4 hrs by beta-galactosidase assay relative to control; procedure, shortened: as §2
[25] = molecular target: T1, Acyl-homoserine-lactone synthase (Pseudomonas aeruginosa (strain ATCC 15692 / PAO1 / 1C / PRS 101 / LMG12228)); test: Modulation of Pseudomonas aeruginosa lacZ-fused lasI expressed in Escherichia coli DH5alpha co-expressing pBAD-lasR assessed as 3-oxo-C12-AHL-induced effect at 1.14 mM after 3 hrs by beta-galactosidase assay relative to control; procedure, shortened: as §1

Question: For `CCCCCCCCCSC[C@@H]1CCC(O)N1` (mixture of isomers), which Activity [1] is on record?
Answer: 47%

Question: And the Activity [2]?
Answer: 65%

Question: What about the Activity [3] of the same compound?
Answer: 74%

Question: What about the Activity [4] of the same compound?
Answer: 100%

Question: And the Activity [5]?
Answer: 93%

Question: What about the Activity [6] of the same compound?
Answer: 99%

Question: What about the Activity [7] of the same compound?
Answer: 57%

Question: And the Activity [8]?
Answer: 80%

Question: With `CCCCCCSC[C@H]1NC(=O)[C@H](O)[C@@H]1O` as the compound, how does the Activity [9] read?
Answer: 132%

Question: What about the Activity [10] of the same compound?
Answer: 96%

Question: And the Activity [11]?
Answer: 148%

Question: And the Activity [12]?
Answer: 161%

Question: And the Activity [13]?
Answer: 79%

Question: What about the Activity [14] of the same compound?
Answer: 68%

Question: And the Activity [15]?
Answer: 129%

Question: What about the Activity [16] of the same compound?
Answer: 78%

Question: `CCCSC[C@@H]1CCC(O)N1` (mixture of isomers) was tested. Which Activity [17] did it give?
Answer: 31%

Question: And the Activity [18]?
Answer: 138%

Question: What about the Activity [19] of the same compound?
Answer: inactive

Question: What about the Activity [20] of the same compound?
Answer: 121%

Question: What about the Activity [21] of the same compound?
Answer: 41%

Question: What about the Activity [22] of the same compound?
Answer: 115%

Question: And the Activity [23]?
Answer: 228%

Question: And the Activity [24]?
Answer: 9%

Question: And the Activity [25]?
Answer: 11%
